Measured values reported in ChEMBL document CHEMBL3769370, “Synthesis and SAR of 4-methyl-5-pentylbenzene-1,3-diol (MPBD), produced by Dictyostelium discoideum” (2016).
Active and inactive are the calls of the source. The calls are words filed in the database; no cut-off is given here.

Assays:
Type in all cases: functional
Bacillus subtilis [1] = assay: Antibacterial activity against Bacillus subtilis at 100 mM after 16 to 24 hrs by disk diffusion assay; settings: for zone of inhibition at 100000 µM: read-out: DIZ
Summary of the method: (§1)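 Bacteria grown in Lysogeny broth (LB), spread on LB or lactose peptone (LP) agar, and plates dried 10 min. 6 mm filter-paper disks placed, five per plate, at least 3 cm apart. Each disk loaded with a 100 mM solution of compound. Incubation 16–24 h at 37 °C. Zone of clearance around each disk inspected and photographed.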

Escherichia coli [2] = assay: Antibacterial activity against Escherichia coli at 100 mM after 16 to 24 hrs by disk diffusion assay; settings: for zone of inhibition at 100000 µM: read-out: DIZ; summary of the method: as §1
Escherichia coli [3] = assay: Antibacterial activity against Escherichia coli at 50 mM after 16 to 24 hrs by disk diffusion assay; settings: read-out: DIZ
Summary of the method: (§2)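 Positive-control disks loaded with 50 mM ampicillin solution. Bacteria grown in LB and spread on LB or LP agar, with plates dried 10 min before disks were placed. Disks were 6 mm filter paper, five per plate spaced at least 3 cm apart. Plates held at 37 °C for 16–24 h, then the clearance zone was checked and photographed.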

Bacillus subtilis [4] = assay: Antibacterial activity against Bacillus subtilis at 50 mM after 16 to 24 hrs by disk diffusion assay; settings: read-out: DIZ; summary of the method: as §2

SMILES	zone of inhibition at 100000 µM (Bacillus subtilis [1]) [mm]	zone of inhibition at 100000 µM (Escherichia coli [2]) [mm]	further results
CCCCCc1cc(O)cc(O)c1CC	1	4	
CCCCCc1cc(OC)cc(OC)c1C			Activity (Bacillus subtilis [1]): inactive; Activity (Escherichia coli [2]): inactive
CCCCCc1cc(O)cc(O)c1C	1	5	
CC1(C)S[C@@H]2[C@H](NC(=O)[C@H](N)c3ccccc3)C(=O)N2[C@H]1C(=O)O [AMPICILLIN]			zone of inhibition at 50000 µM (Escherichia coli [3]): 7 mm; zone of inhibition at 50000 µM (Bacillus subtilis [4]): 7 mm
CCCCCc1cc(O)ccc1C	1	1	
CCCCCc1cc(O)cc(O)c1CCC	4	4	
